Measured values: ChEMBL document CHEMBL4321820, “Identification and Optimization of Mechanism-Based Fluoroallylamine Inhibitors of Lysyl Oxidase-like 2/3” (J Med Chem, 2019)
Active and inactive are the calls of the source. The rule behind the calls is not given here.

Legend:
[1] = target: T1, Lysyl oxidase homolog 2 (Homo sapiens) (UniProt Q9Y4K0); assay: Irreversible inhibition of recombinant human C-terminal His-tagged […] (1-774 residues) expressed in mouse myeloma cells assessed as maximal inhibition at 30XIC50 incubated for 60 mins followed by 100-fold dilution prior to addition of putrescine as substrate and measured after 30 mins by jump dilution assay based Amplex-Red oxidation assay relative to control
T1 sequence (whole entry): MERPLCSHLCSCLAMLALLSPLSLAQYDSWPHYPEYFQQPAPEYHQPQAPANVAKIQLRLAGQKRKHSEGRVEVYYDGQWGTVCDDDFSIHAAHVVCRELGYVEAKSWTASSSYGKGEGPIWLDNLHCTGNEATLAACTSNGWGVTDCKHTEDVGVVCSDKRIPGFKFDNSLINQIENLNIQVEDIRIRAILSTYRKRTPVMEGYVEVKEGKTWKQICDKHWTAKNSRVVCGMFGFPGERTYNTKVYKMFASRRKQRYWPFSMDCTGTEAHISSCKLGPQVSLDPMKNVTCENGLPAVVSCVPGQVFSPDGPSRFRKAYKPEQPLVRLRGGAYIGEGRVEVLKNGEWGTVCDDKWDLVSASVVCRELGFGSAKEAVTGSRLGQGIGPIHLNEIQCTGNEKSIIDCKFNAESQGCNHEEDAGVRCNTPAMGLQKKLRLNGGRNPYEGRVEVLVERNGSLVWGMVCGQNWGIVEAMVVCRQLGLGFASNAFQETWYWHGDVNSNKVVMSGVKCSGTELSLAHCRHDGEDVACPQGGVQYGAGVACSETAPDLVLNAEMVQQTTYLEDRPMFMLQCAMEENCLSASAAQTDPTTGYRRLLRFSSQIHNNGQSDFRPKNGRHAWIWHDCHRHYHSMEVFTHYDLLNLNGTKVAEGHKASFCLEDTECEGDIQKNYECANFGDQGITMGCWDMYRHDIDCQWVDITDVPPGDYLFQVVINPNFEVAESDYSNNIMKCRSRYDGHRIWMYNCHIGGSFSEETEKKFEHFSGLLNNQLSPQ
Procedure, shortened: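 LOXL2 soaked 60 min at 37 °C with inhibitor at 30× IC50. Diluted 50-fold in assay buffer (1.2 M urea, 50 mM borate, pH 8.2), then 1:2 with reaction mix of Amplex Red 120 µM, HRP 1.5 U/mL and putrescine. Read out 30 min after substrate addition (ex 565/em 590, 37 °C). Percent activity followed over time after dilution.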

[2] = target: T1, Lysyl oxidase homolog 2 (Homo sapiens); assay: Time-dependent inhibition of recombinant human C-terminal His-tagged […] (1-774 residues) expressed in mouse myeloma cells assessed as inactivation constant using putrescine as substrate by kitz-wilson plot analysis
Procedure, shortened: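 Recombinant human LOXL2 preincubated with inhibitor for varying times at 37 °C, then 5 mM putrescine added with 120 µM Amplex Red and 1.5 U/mL HRP. Buffer was 1.2 M urea, 50 mM sodium borate, pH 8.2. Fluorescence read every 2.5 min for 30 min. Apparent Ki and kinact derived by Kitz–Wilson analysis.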

[3] = target: T1, Lysyl oxidase homolog 2 (Homo sapiens); assay: Substrate competitive inhibition of recombinant human C-terminal His-tagged […] (1-774 residues) expressed in mouse myeloma cells using different concentrations of putrescine as substrate preincubated with enzyme for 30 mins followed by substrate addition and measured every 2.5 mins for 30 mins by substrate competition based Amplex-Red oxidation assay
Procedure, shortened: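 Recombinant LOXL2 incubated with inhibitor plus a range of putrescine concentrations before the reaction mix was added (120 µM Amplex Red, 1.5 U/mL HRP). Buffer was 1.2 M urea, 50 mM sodium borate, pH 8.2. Fluorescence (ex 565/em 590 nm) read every 2.5 min for 30 min at 37 °C.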

[4] = target: T1, Lysyl oxidase homolog 2 (Homo sapiens); assay: Inhibition of recombinant human C-terminal His-tagged […] (1-774 residues) expressed in mouse myeloma cells at 10XIC50 preincubated with bound enzyme for 30 mins followed by drug wash-out and later incubated with putrescine substrate and measured after 30 mins by Amplex-Red oxidation assay; assay type: cell-based
[5] = Selectivity index, ratio of IC50 for recombinant human C-terminal His-tagged […] (1-774 residues) expressed in mouse myeloma cells to IC50 for LOX in bovine aorta
[6] = target: T1, Lysyl oxidase homolog 2 (Homo sapiens); assay: Inhibition of recombinant human LOXL2 assessed as inhibition of collagen cross linking compound replenishment for 5 days and measured on day 7 by UPLC-ESI-MS/MS analysis
Homo sapiens = species on record: Homo sapiens; assay: Displacement of [3H]PK11195 from human recombinant peripheral benzodiazepine receptor at 10 uM incubated for 15 mins by scintillation counting method
Procedure, shortened: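 Single-concentration screen at 10 µM in a panel of 119 enzyme and receptor targets under standard conditions; >50% inhibition of radioligand binding counted as a hit.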

Protein-lysine 6-oxidase = target: T2, Protein-lysine 6-oxidase (Bos taurus, UniProt P33072); assay: Inhibition of LOX in bovine aorta using putrescine as substrate preincubated with enzyme for 30 mins followed by substrate addition and measured every 2.5 mins for 30 mins by Amplex-Red oxidation assay; assay type: tissue-based; details: read-out: pIC50 (converted)
T2 sequence (P33072 whole entry): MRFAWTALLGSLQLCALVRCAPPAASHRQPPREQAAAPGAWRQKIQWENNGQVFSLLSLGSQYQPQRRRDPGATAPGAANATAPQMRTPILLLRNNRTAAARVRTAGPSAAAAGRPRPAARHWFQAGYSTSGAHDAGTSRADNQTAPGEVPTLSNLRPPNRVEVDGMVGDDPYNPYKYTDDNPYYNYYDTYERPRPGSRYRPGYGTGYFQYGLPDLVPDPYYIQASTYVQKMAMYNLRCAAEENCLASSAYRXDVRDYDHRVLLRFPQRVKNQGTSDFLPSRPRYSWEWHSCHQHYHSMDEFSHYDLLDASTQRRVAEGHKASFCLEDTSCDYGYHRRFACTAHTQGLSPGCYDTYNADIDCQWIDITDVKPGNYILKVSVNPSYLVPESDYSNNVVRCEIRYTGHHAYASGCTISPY
Procedure, shortened: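 LOX extracted from calf aorta after PBS washing with 4 M urea/50 mM borate pH 8.2, concentrated on 10 kDa filters into 1.2 M urea/borate with protease inhibitors. Preincubated 30 min at 37 °C with compound, then Amplex Red/HRP with 10 mM putrescine; fluorescence read every 2.5 min for 30 min.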

Mus musculus [7] = assay: Increase in plasma AST level in CCl4-induced BALB/c mouse model of liver fibrosis at 2 mg/ml, po administered every 2 day for 6 weeks; assay type: ADME, organism-based; details: in vivo
Procedure, shortened: (§1)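 Female BALB/c mice given CCl4 i.p. (1 mL/kg of 25% CCl4 in olive oil) twice weekly for 6 weeks, killed 48 h after the last dose. The 2 mg/mL treatment was given in drinking water ad libitum, changed every second day, for 6 weeks (n=15). ALT and AST were measured in plasma.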

Mus musculus [8] = assay: Antifibrotic activity in CCl4-induced BALB/c mouse model of liver fibrosis assessed as reduction in liver fibrosis area at 2 mg/ml, po administered every 2 day for 6 weeks by alpha-SMA staining based microscopy; assay type: functional, organism-based
Procedure, shortened: (§2)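 Female BALB/c mice given CCl4 i.p. (1 mL/kg of 25% CCl4 in olive oil) twice weekly for 6 weeks, killed 48 h after the last dose. The 2 mg/mL treatment was given in drinking water ad libitum, changed every second day, for 6 weeks (n=15). One liver lobe was formalin-fixed and stained for Picro Sirius Red or α-SMA. Slides were scanned at 20X. Fibrotic area is given as % of total liver area, mean ± SEM. One-way ANOVA with Dunnett's test vs CCl4 + vehicle.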

Mus musculus [9] = assay: Antifibrotic activity in CCl4-induced BALB/c mouse model of liver fibrosis assessed as liver fibrosis area at 2 mg/ml, po administered every 2 day for 6 weeks by picro-sirius red staining based microscopy; assay type: functional, organism-based; procedure, shortened: as §2
Mus musculus [10] = assay: Increase in plasma ALT level in CCl4-induced BALB/c mouse model of liver fibrosis at 2 mg/ml, po administered every 2 day for 6 weeks; assay type: ADME, organism-based; details: in vivo; procedure, shortened: as §1

Imax [1] | Kinact [2] | inhibition [3] | inhibition [4] | inhibition [6] | inhibition (Homo sapiens) | Compound | IC50 ratio [5] | IC50 (Protein-lysine 6-oxidase) | Activity (Mus musculus [7]) | inhibition (Mus musculus [8]) | inhibition (Mus musculus [9]) | Activity (Mus musculus [10])
> 80% | 0.89 min⁻¹ | Active | Active | Dose-dependent effect | > 50% | Cc1c(-c2cccc(S(=O)(=O)N(C)C)c2)c2cc(C(=O)O)ccc2n1C/C(F)=C/CN | > 300 | – | – | – | – | –
– | – | – | – | – | – | N#CCCN | – | 2000 nM | Toxic | Active | inactive | Toxic
